A word on the pIC50: it is −log10 of the IC50, conventionally taken in molar units.

These results are taken from ChEMBL document CHEMBL4622881, “Design, synthesis and biological evaluation of novel pyrrolo[2,3-d]pyrimidine as tumor-targeting agents with selectivity for tumor uptake by high affinity folate receptors over the reduced folate carrier” (Bioorg Med Chem, 2020).

Test [1] is described as follows: Inhibition of GARFTase in Chinese Hamster D4 cells expressing human FRbeta assessed as reduction in cell growth after 96 hrs by Cell-Titer Blue assay. The settings on record: Cricetulus griseus. It counts as cell-based.
The species named for test [2] is Cricetulus griseus. Put plainly: Potency index, ratio of (2S)-2-[[4-[4-(2-amino-4-oxo-3,7-dihydropyrrolo[2,3-d]pyrimidin-6-yl)butyl]benzoyl]amino]pentanedioic acid IC50 to compound IC50 for GARFTase in Chinese Hamster D4 cells expressing human FRbeta assessed as reduction in cell growth after 96 hrs by Cell-Titer Blue assay. It counts as cell-based. The method, boiled down: (§1)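 CHO sublines from transporter-null R2 cells, expressing human FRβ (D4) or FRα (RT16), were kept in α-MEM with 10% calf serum and G418 (1 mg/mL). They were then moved to folate-free RPMI 1640 with 10% dialyzed FBS for 3 days. ~2000 cells/well were exposed to 0–1000 nM drug with 2 nM leucovorin for 96 h, ± 200 nM folic acid, and read by Cell-Titer Blue fluorescence. IC50 is 50% growth loss versus untreated cells; index is reference IC50 over compound IC50.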

The nature of test [3]: Inhibition of GARFTase in Chinese Hamster MTXRII-OuaR2-4/RFC/FRalpha/PCFT-null R2 cells assessed as reduction in cell growth after 96 hrs by Cell-Titer Blue assay. The settings on record: Cricetulus griseus, R2, 96 h. It counts as cell-based.
A short description of test [4]: Inhibition of GARFTase in Chinese Hamster MTXRII-OuaR2-4 R2 cells expressing human PCFT assessed as reduction in cell growth after 96 hrs by Cell-Titer Blue assay. It counts as cell-based. The settings on record: Cricetulus griseus, R2, 96 h.
For test [5], the target named is T1, Trifunctional purine biosynthetic protein adenosine-3 (Homo sapiens) (UniProt P22102).
T1 sequence (whole entry): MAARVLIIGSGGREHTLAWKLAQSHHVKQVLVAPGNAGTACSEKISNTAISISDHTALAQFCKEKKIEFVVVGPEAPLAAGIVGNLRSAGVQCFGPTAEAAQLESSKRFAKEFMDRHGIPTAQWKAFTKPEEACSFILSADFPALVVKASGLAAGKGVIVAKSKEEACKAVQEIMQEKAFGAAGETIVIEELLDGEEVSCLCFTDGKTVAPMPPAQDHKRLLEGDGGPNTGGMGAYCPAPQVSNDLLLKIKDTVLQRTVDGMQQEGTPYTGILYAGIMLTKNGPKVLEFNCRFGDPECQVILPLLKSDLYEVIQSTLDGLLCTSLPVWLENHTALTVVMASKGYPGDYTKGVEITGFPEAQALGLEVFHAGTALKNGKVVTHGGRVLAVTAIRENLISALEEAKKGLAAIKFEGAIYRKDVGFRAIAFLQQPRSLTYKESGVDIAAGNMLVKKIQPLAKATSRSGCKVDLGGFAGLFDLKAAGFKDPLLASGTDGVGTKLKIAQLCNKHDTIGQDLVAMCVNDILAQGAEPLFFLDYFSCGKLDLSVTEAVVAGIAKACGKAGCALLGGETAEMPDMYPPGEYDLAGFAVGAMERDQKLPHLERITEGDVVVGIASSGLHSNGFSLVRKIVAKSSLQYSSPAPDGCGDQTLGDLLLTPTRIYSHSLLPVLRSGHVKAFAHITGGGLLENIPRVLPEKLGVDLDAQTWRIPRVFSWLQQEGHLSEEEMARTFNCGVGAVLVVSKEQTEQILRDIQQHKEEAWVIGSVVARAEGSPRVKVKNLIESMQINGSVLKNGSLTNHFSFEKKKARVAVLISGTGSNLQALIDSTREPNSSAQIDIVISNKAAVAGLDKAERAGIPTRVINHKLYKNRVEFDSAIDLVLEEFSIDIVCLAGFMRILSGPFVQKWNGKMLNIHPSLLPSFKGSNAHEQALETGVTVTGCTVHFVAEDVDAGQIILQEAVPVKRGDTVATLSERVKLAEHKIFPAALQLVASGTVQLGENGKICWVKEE
Briefly: Potency index, ratio of (2S)-2-[[4-[4-(2-amino-4-oxo-3,7-dihydropyrrolo[2,3-d]pyrimidin-6-yl)butyl]benzoyl]amino]pentanedioic acid IC50 to compound IC50 for GARFTase in human KB cells assessed as reduction in cell growth after 96 hrs by Cell-Titer Blue assay. Type of test: cell-based. An outline of the steps:
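KB human carcinoma cells, which express RFC, FRα and PCFT, were maintained in folate-free RPMI with 10% FBS. ~2000 cells/well were exposed to 0–1000 nM drug in folate-free RPMI 1640 with 10% dialyzed FBS and 2 nM leucovorin for 96 h, ± 200 nM folic acid. Viability was read by Cell-Titer Blue fluorescence. IC50 is 50% growth loss versus untreated cells; index is reference IC50 over compound IC50.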

Test [6] can be described thus: Inhibition of GARFTase in Chinese Hamster RT16 cells expressing human FRalpha assessed as reduction in cell growth after 96 hrs by Cell-Titer Blue assay. It counts as cell-based. As to conditions: Cricetulus griseus, RT16, 96 h.
A short description of test [7]: Inhibition of GARFTase in Chinese Hamster PC43-10 cells expressing human RFC assessed as reduction in cell growth after 96 hrs by Cell-Titer Blue assay. As to conditions: Cricetulus griseus, PC43-10, 96 h. The method, boiled down: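 PC43-10 (RFC) or R2/PCFT4 (PCFT) CHO, grown in α-MEM + 10% bovine calf serum + G418 (1 mg/mL). ~2000 cells/well exposed to 0–1000 nM drug in folate-free RPMI 1640 with 10% dialyzed FBS and 25 nM leucovorin for 96 h. Viability by Cell-Titer Blue fluorescence; IC50 as 50% growth inhibition relative to drug-free cells; mean of 5–16 experiments.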

For test [8], the species on record is Cricetulus griseus. Put plainly: Potency index, ratio of (2S)-2-[[4-[4-(2-amino-4-oxo-3,7-dihydropyrrolo[2,3-d]pyrimidin-6-yl)butyl]benzoyl]amino]pentanedioic acid IC50 to compound IC50 for GARFTase in Chinese Hamster RT16 cells expressing human FRalpha assessed as reduction in cell growth after 96 hrs by Cell-Titer Blue assay. It counts as cell-based. An outline of the steps: as §1

pIC50: −log10 of the molar value.

Take `Nc1nc2[nH]c(CCCNc3ccc(C(=O)N[C@@H](CCC(=O)O)C(=O)O)cc3)cc2c(=O)[nH]1`: the pIC50 in test [1] was 8.82; in test [3], 6.16; in test [4] it was 6.63; in test [6], 8.75; in test [7], 6.17. Moreover, the Ratio IC50 in test [2] is 6; in test [5], 2; in test [8], 3.

Take `CC(=O)N(CCCc1cc2c(=O)[nH]c(N)nc2[nH]1)c1ccc(C(=O)N[C@@H](CCC(=O)O)C(=O)O)cc1`: the pIC50 in test [1] is 7.89; in test [3], less than 6.00; in test [4], less than 6.00; in test [6], 7.24; in test [7] it was less than 6.00.

Take `Nc1nc2[nH]c(CCCOc3ccc(C(=O)N[C@@H](CCC(=O)O)C(=O)O)cc3)cc2c(=O)[nH]1`: the pIC50 in test [1] was 8.25; in test [3], less than 6.00; in test [4] it was less than 6.00; in test [6] it was 8.34; in test [7] it was less than 6.00. In addition, in test [2], the Ratio IC50 worked out at 2.

Turning to `Nc1nc2[nH]c(CCCSc3ccc(C(=O)N[C@@H](CCC(=O)O)C(=O)O)cc3)cc2c(=O)[nH]1`, the pIC50 was 9.22 in test [1]; less than 6.00 in test [3]; 6.23 in test [4]; 8.59 in test [6]; less than 6.00 in test [7]. Further, the values for the Ratio IC50 in test [2], in test [5] and in test [8] were 16, 6 and 2, respectively.

Regarding `Nc1nc2[nH]c(CCCc3ccc(C(=O)N[C@@H](CCC(=O)O)C(=O)O)cc3)cc2c(=O)[nH]1`, the pIC50 in test [3] was less than 6.00; in test [7], 6.19.

Consider `Nc1nc2[nH]c(CCNc3ccc(C(=O)N[C@@H](CCC(=O)O)C(=O)O)cc3)cc2c(=O)[nH]1`, for which the pIC50 in test [1] was 9.21; in test [3], less than 6.00; in test [4] it was 7.06; in test [6] it was 8.52; in test [7], 6.29.

Take `Nc1nc2[nH]c(CCCN(C(=O)C(F)(F)F)c3ccc(C(=O)N[C@@H](CCC(=O)O)C(=O)O)cc3)cc2c(=O)[nH]1`: the pIC50 is 8.41 in test [1]; less than 6.00 in test [3]; 6.31 in test [4]; 8.24 in test [6]; less than 6.00 in test [7]. Besides, in test [2], the Ratio IC50 was determined as 3.

On to `Nc1nc2[nH]c(CCCN(C=O)c3ccc(C(=O)N[C@@H](CCC(=O)O)C(=O)O)cc3)cc2c(=O)[nH]1`, for which the pIC50 in test [1] is 9.21; in test [3] it was less than 6.00; in test [4], 6.05; in test [6], 7.45; in test [7], less than 6.00. For the same compound, the Ratio IC50 in test [2] came out at 16.

`Nc1nc2[nH]c(CCCCc3ccc(C(=O)N[C@@H](CCC(=O)O)C(=O)O)cc3)cc2c(=O)[nH]1`: the pIC50 in test [3] and in test [7] was less than 6.00 throughout.
